From publication PMC6520168 (ACS chemical neuroscience, 2019)
“Also recorded” adds a separate entry of the source. Read-outs that look alike come from different tables or passages of the source.

Tests used:
MOR [1] = biological target: T1, MOR (Mus musculus, UniProt P42866); type: cell-based; conditions: 24 h pretreatment
MOR [2] = biological target: T1, MOR; conditions: 24 h pretreatment; values previously published; cited from earlier work
μ opioid receptor (MOR) = μ opioid receptor (MOR) (Mus musculus, UniProt P42866); experiment: [35S]-GTPγS functional assay in mMOR-CHO cell membranes; type: biochemical
μ opioid receptor (MOR), sequence (P42866 whole entry): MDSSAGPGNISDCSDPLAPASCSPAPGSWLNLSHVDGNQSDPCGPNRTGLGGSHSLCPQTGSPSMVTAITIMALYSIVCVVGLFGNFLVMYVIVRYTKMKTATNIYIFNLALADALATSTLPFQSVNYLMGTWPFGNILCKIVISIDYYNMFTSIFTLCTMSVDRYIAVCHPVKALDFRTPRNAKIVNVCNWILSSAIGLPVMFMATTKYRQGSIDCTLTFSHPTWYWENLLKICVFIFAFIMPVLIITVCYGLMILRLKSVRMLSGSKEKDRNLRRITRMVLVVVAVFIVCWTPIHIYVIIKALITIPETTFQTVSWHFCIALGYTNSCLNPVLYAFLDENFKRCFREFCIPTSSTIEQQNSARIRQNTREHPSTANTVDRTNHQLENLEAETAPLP

MOR in mouse thalamus = MOR in mouse thalamus (Mus musculus, UniProt P42866); experiment: [35S]-GTPγS functional assay in mouse thalamus membranes; type: biochemical
MOR in mouse thalamus, sequence (P42866 whole entry): as above

δ opioid receptor (DOR) = δ opioid receptor (DOR) (Mus musculus, UniProt P32300); experiment: [35S]-GTPγS functional assay in mDOR-CHO cells; type: biochemical
δ opioid receptor (DOR), sequence (P32300 whole entry): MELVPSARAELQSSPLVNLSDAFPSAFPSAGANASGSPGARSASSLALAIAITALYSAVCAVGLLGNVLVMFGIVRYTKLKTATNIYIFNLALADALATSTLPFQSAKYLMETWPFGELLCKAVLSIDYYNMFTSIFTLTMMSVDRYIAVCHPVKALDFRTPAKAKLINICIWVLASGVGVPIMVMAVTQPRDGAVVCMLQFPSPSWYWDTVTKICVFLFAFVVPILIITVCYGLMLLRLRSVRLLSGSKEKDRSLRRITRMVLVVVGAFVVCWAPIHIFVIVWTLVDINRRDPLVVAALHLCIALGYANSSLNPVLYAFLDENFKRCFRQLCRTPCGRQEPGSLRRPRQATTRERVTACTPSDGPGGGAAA

κ opioid receptor (KOR) = κ opioid receptor (KOR) (Mus musculus, UniProt P33534); experiment: [35S]-GTPγS functional assay in mKOR-CHO cells; type: biochemical
κ opioid receptor (KOR), sequence (P33534 whole entry): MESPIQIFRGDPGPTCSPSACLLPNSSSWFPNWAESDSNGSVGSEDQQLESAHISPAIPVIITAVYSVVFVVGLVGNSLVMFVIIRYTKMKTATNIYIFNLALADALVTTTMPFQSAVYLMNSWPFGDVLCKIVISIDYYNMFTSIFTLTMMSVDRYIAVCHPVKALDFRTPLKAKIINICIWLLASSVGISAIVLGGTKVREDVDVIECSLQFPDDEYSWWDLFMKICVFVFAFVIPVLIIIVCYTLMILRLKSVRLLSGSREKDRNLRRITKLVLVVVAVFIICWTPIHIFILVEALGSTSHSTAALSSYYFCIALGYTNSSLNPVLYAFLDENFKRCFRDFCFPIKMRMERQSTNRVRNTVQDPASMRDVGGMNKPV

human NOP receptor = human NOP receptor (Homo sapiens, UniProt P41146); experiment: [3H]nociceptin NOP receptor binding assay; conditions: 3 μM test ligand
human NOP receptor, sequence (P41146 whole entry): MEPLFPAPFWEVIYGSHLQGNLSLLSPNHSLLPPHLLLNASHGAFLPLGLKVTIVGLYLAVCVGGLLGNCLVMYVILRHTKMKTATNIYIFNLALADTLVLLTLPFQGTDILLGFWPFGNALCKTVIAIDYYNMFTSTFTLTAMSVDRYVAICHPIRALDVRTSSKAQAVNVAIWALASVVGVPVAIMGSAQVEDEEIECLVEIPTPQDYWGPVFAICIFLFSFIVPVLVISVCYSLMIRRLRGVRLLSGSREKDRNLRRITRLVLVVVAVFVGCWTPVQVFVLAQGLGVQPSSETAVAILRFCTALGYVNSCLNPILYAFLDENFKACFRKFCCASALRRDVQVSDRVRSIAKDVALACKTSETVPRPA
In short: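 Membranes came from CHO cells stably expressing human NOP receptor (~5 pmol/mg protein), lysed hypotonically in Tris/EDTA/PMSF (pH 7.4). Binding used 20 μg protein with 0.2 nM [3H]nociceptin in 50 mM Tris-HCl, 0.1% BSA, pH 7.4, with or without 3 μM test compound. Percent inhibition = 100% − (binding with compound − nonspecific)/(total − nonspecific) × 100%.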

hMOR = hMOR (Homo sapiens, UniProt P35372); experiment: Ca2+ flux assay in Gαqi5 transfected hMOR-CHO cells; type: cell-based; conditions: agonism study
hMOR, sequence (P35372 whole entry): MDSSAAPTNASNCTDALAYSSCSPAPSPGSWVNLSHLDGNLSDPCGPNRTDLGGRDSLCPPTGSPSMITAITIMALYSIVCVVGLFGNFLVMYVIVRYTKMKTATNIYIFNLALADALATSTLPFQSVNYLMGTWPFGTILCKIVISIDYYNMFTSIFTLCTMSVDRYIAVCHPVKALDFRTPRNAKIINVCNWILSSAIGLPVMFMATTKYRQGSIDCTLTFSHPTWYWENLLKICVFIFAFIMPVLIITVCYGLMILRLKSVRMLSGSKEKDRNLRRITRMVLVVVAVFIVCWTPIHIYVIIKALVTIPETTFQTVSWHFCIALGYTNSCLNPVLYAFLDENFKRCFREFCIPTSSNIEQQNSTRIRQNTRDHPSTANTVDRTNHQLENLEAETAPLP

morphine-pelleted mice = experiment: Withdrawal assay in chronic morphine-pelleted mice; type: in vivo, mouse
DOR = conditions: read-out: DOR Ki; cited from earlier work
mice = conditions: cited from earlier work
MOR [3] = biological target: T1, MOR; type: cell-based
MOR in rat thalamus = conditions: cited from earlier work
[4] = 1 mg/kg s.c., morphine-pelleted mice
[5] = 50 mg/kg s.c., morphine-pelleted mice

T1 sequence (P42866 whole entry): as the sequence (P42866 whole entry) above

## C[C@@H](NC(=O)[C@@H](N)Cc1ccc(O)cc1)C(=O)NCC(=O)N(C)[C@@H](Cc1ccccc1)C(=O)NCCO [DAMGO, [D-Ala^2, N-MePhe^4, Gly-ol]-enkephalin, reference compound]
MOR [1]; versus vehicle
  Reduction in receptor density (Bmax): ~50%
MOR [2]
  Bmax (pmol/mg) of [3H]naloxone saturation binding after pretreatment: 1.49 ± 0.12 pmol/mg

## O=C(N[C@H]1CC[C@@]2(O)[C@H]3Cc4ccc(O)c5c4[C@@]2(CCN3CC2CC2)[C@H]1O5)c1cccc2cc[nH]c12 [NAN, 17-cyclopropylmethyl-3,14β-dihydroxy-4,5α-epoxy-6α-(indole-7-carboxamido)morphinan]
μ opioid receptor (MOR); 5 nM coincubation, mMOR-CHO cells and thalamus
  Effect on the DAMGO Emax value: did not have any effect on the DAMGO Emax value
μ opioid receptor (MOR); mMOR-CHO cells
  MOR stimulation compared to other ligands: low MOR stimulation that was significantly less than DAMGO and similar to NAQ and nalbuphine
μ opioid receptor (MOR); read-out: Emax (% DAMGO)
  Emax: 25.5 ± 1.58%
MOR in mouse thalamus
  MOR stimulation compared to other ligands: low MOR stimulation that was significantly less than DAMGO and similar to NAQ and nalbuphine
δ opioid receptor (DOR); DOR EC50 (nM), mDOR-CHO
  EC50: 22.8 ± 3.95 nM
δ opioid receptor (DOR); read-out: DOR Emax (% max of SNC80), mDOR-CHO, relative to 5 μM SNC80
  Emax: ~27%
κ opioid receptor (KOR); KOR EC50 (nM), mKOR-CHO
  EC50: 17.8 ± 3.24 nM
κ opioid receptor (KOR); read-out: KOR Emax (% max of U50,488H), mKOR-CHO, relative to 5 μM U50,488H
  Emax: ~74%
Human NOP receptor
  Inhibition of [3H]-nociceptin binding to the NOP receptor: did not inhibit binding; also recorded: did not show NOP binding
hMOR
  Agonism in Ca2+ flux assay: no apparent agonism
MOR [1]; 1 μM
  Bmax (pmol/mg) of [3H]naloxone saturation binding after pretreatment: 3.92 ± 0.20 pmol/mg
morphine-pelleted mice; [4]
  Escape jumps versus 1 mg/kg NTX: significantly less
  Wet-dog shakes versus 1 mg/kg NTX: significantly less
morphine-pelleted mice; 10 mg/kg s.c., morphine-pelleted mice
  Escape jumps versus 1 mg/kg NTX: not significantly different
morphine-pelleted mice; [5]
  Escape jumps versus 1 mg/kg NTX: not significantly different
  Paw tremors versus 1 mg/kg NTX: significantly less
  Wet-dog shakes versus 1 mg/kg NTX: significantly less
morphine-pelleted mice; 50 mg/kg s.c., placebo-pelleted mice, 20 min observation
  Withdrawal signs in placebo-pelleted mice: did not induce any significant withdrawal signs
DOR
  Ki: 13.7 ± 1.39 nM
mice
  Antinociception in the tail-flick assay: did not produce antinociception
mice; mice, warm water tail immersion assay
  Antagonism of the antinociceptive activity of morphine: almost completely antagonized

## O=C(N[C@H]1CC[C@@]2(O)[C@H]3Cc4ccc(O)c5c4[C@@]2(CCN3CC2CC2)[C@H]1O5)c1cc2ccccc2cn1 [NAQ, 17-cyclopropyl-methyl-3,14β-dihydroxy-4,5α-epoxy-6α-(isoquinoline-3-carboxamido)morphinan]
MOR [3]
  Change of DAMGO EC50 value after ligand pretreatment (desensitization): did not produce a significant change
MOR [1]; versus vehicle
  Apparent increase in [3H]naloxone KD value after treatment: 3.5–4 fold
MOR [2]
  Bmax (pmol/mg) of [3H]naloxone saturation binding after pretreatment: 3.75 ± 0.34 pmol/mg

## O=C1CC[C@@]2(O)[C@H]3Cc4ccc(O)c5c4[C@@]2(CCN3CC2CC2)[C@H]1O5 [NTX, naltrexone]
MOR in rat thalamus
  Functional character in the rat thalamus: pure antagonists

## Oc1ccc2c3c1O[C@H]1[C@@H](O)CC[C@@]4(O)[C@@H](C2)N(CC2CCC2)CC[C@]314 [nalbuphine]
MOR in rat thalamus
  Functional character in the rat thalamus: pure antagonists
